Data set [1] deals with T1, Bifunctional epoxide hydrolase 2 (Homo sapiens) (UniProt P34913).
T1 sequence (whole entry): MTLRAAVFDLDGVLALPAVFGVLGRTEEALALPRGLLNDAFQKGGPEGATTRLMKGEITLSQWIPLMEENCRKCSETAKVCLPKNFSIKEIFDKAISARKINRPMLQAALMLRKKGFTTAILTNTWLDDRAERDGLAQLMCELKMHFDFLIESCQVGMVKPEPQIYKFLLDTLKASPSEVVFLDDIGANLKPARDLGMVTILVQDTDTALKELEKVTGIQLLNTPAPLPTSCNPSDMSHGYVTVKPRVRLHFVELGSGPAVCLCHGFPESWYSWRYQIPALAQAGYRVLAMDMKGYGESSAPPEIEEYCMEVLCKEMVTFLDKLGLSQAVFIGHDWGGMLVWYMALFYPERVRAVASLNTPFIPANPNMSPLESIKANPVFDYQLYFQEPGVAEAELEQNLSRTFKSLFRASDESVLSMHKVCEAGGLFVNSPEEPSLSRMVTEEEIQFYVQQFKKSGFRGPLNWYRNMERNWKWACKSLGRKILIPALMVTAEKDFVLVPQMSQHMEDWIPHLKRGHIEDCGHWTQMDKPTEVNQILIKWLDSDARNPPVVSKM
Kind of data set: Inhibition of sEH in human HepG2 cells assessed as NF-kappaB mRNA expression at 1 uM after 8 to 16 hrs by SYBR green based qRT-PCR analysis relative to DMSO control. It counts as cell-based. The procedure, abridged:
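HepG2 cells treated with compound or 0.1% DMSO vehicle; NF-κB mRNA quantified by SYBR Green qRT-PCR, comparative ΔΔCt with GAPDH reference; expressed as % of vehicle (100%).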

Data set [2] addresses T2, Bile acid receptor (Homo sapiens, UniProt Q96RI1).
T2 sequence (Q96RI1 whole entry): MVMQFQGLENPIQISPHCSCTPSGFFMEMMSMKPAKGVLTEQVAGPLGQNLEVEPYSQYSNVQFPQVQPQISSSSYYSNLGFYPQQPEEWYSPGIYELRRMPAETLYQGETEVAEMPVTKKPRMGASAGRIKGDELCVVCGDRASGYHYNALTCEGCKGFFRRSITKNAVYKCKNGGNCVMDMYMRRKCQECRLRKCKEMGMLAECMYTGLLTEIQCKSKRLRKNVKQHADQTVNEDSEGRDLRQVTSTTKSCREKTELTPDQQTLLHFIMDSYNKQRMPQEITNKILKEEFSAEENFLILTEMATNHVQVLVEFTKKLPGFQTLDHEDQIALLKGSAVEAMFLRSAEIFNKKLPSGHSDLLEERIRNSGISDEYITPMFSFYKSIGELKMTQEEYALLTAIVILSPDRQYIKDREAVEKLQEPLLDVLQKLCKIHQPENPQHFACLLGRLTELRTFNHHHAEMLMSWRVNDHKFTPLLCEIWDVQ
The data set can be described thus: Transactivation of human FXR expressed in human HeLa cells co-expressing BSEP after 24 hrs by dual-glo luciferase reporter gene assay. Type of data set: cell-based. In short, it runs like this: (§1)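 HeLa cells in DMEM/10% FCS at 37 °C, 5% CO2; switched to 0.5% charcoal-stripped FCS before calcium phosphate co-transfection with pcDNA3-hFXR, pSG5-hRXR, BSEP promoter–firefly luciferase reporter and pRL-SV40 renilla. Compound in 0.1% DMSO, phenol red-free medium, 24 h.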

In data set [3] the target is T3, Bifunctional epoxide hydrolase 2 (Homo sapiens, UniProt P34913).
T3 sequence (P34913 whole entry): T1 sequence (whole entry)
The data set can be described thus: Inhibition of recombinant human sEH using PHOME as substrate preincubated for 30 mins followed by substrate addition measured for 30 mins by fluorescence photometric method. Conditions: read-out: IC50. In short, it runs like this: (§2)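 Recombinant human sEH in Bis-Tris buffer pH 7, 0.1 mg/mL BSA, 0.01% Triton X-100 (final), preincubated 30 min at room temperature with compound (1% DMSO final). PHOME added at 50 μM final; 6-methoxynaphthaldehyde fluorescence read each minute for 30 min.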

Data set [4] concerns the target T4, Bile acid receptor (Homo sapiens) (UniProt Q96RI1).
T4 sequence (whole entry): T2 sequence (Q96RI1 whole entry)
The data set can be described thus: Transactivation of human FXR expressed in human HeLa cells co-expressing BSEP at 50 uM after 24 hrs by dual-glo luciferase reporter gene assay relative to GW4064. It counts as cell-based. The procedure, abridged:
as §1

Data set [5] can be described thus: Aqueous solubility of compound at 5 mg after 24 hrs by HPLC analysis. It counts as physicochemical.
Data set [6] deals with T1, Bifunctional epoxide hydrolase 2 (Homo sapiens). The data set can be described thus: Inhibition of recombinant human sEH at 50 uM using PHOME as substrate preincubated for 30 mins followed by substrate addition measured for 30 mins by fluorescence photometric method. In short, it runs like this: as §2
In data set [7] the target is T2, Bile acid receptor. Kind of data set: Transactivation of FXR in human HepG2 cells assessed as CYP7A1 mRNA expression at 3 uM after 8 to 16 hrs by SYBR green based qRT-PCR analysis relative to DMSO control. Type of data set: ADME, cell-based. In short, it runs like this: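 HepG2 cells treated 8 or 16 h with compound or 0.1% DMSO, washed in cold PBS, RNA extracted; SYBR Green qRT-PCR in duplicate, ≥4 independent experiments (n = 3 for CD36/FAM3A). ΔΔCt method with GAPDH reference; expression as % of vehicle (100%). Pioglitazone 1 μM used as positive control for the PPARγ genes.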

Data set [8] has as its system Liver. Kind of data set: Drug level in Sprague-Dawley rat liver microsomes treated with 4-(tert-Butyl)-N-(2-chloro-4-(methylsulfonamido)benzyl)-benzamide at 10 uM preincubated with NADPH regenerating system for 5 mins followed by addition of liver microsomes by LC-MS/MS method. Type of data set: ADME, microsome.
In data set [9] the target is T1, Bifunctional epoxide hydrolase 2 (Homo sapiens). Kind of data set: Inhibition of sEH in human HepG2 cells assessed as NF-kappaB mRNA expression at 10 uM after 8 to 16 hrs by SYBR green based qRT-PCR analysis relative to DMSO control. It counts as cell-based.
Data set [10] has the same target. Kind of data set: Inhibition of sEH in primary human monocytes-derived macrophages assessed as reduction in LPS-stimulated IL-12p70 release at 10 uM after 16 hrs by cytometric bead array method. It counts as cell-based. In short, it runs like this:
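Blood monocytes isolated by dextran sedimentation and Nycoprep gradient, adherence-selected 1 h, differentiated with GM-CSF 10 ng/mL for 7 days plus IFNγ 10 ng/mL for last 48 h. Stimulated with LPS 100 ng/mL plus compound for 16 h; supernatant IL-10 and IL-12p70 measured by cytometric bead array flow cytometry.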

Data set [11] has as its target T4, Bile acid receptor (Homo sapiens). The data set can be described thus: Transactivation of FXR in human HepG2 cells assessed as SREBP1c mRNA expression at 1 uM after 8 to 16 hrs by SYBR green based qRT-PCR analysis relative to DMSO control. Type of data set: cell-based. In short, it runs like this:
(§3)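 HepG2 cells incubated with test compound (0.1 and 1 μM) or 0.1% DMSO for 8 or 16 h, washed in cold PBS, RNA extracted; target mRNA by SYBR Green qRT-PCR, duplicate samples, ≥4 independent experiments; comparative ΔΔCt with GAPDH reference, vehicle set as 100%.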

Data set [12] shares this target. Kind of data set: Transactivation of FXR in human HepG2 cells assessed as SHP mRNA expression at 1 uM after 8 to 16 hrs by SYBR green based qRT-PCR analysis relative to DMSO control. Type of data set: cell-based. The procedure, abridged:
as §3

For data set [13] the target is unchanged. Kind of data set: Transactivation of FXR in human HepG2 cells assessed as FGF19 mRNA expression at 1 uM after 8 to 16 hrs by SYBR green based qRT-PCR analysis relative to DMSO control. Type of data set: cell-based. In short, it runs like this:
as §3

The target is the same in data set [14]. The data set can be described thus: Transactivation of FXR in human HepG2 cells assessed as BSEP mRNA expression at 1 uM after 8 to 16 hrs by SYBR green based qRT-PCR analysis relative to DMSO control. Type of data set: cell-based. The procedure, abridged:
as §3

Data set [15] deals with T1, Bifunctional epoxide hydrolase 2 (Homo sapiens). Kind of data set: Inhibition of sEH in human HuT-78 cells assessed as reduction in Pam3CSK4-stimulated TNFalpha release preincubated for 24 hrs followed by Pam3CSK4 addition measured after 18 hrs by ELISA. It counts as cell-based. The procedure, abridged:
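HuT-78 cells in RPMI 1640 with 10% heat-inactivated FCS, 2.0 × 10^6 cells/well, exposed to compound (0.1% DMSO) for 24 h; medium then replaced with fresh compound plus Pam3CSK4 20 ng/mL for 18 h; supernatant TNFα measured by ELISA (absorbance 450 nm); each concentration repeated independently at least three times.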

For data set [16] the target is unchanged. The data set can be described thus: Inhibition of sEH in primary human monocytes-derived macrophages assessed as reduction in LPS-stimulated IL-12p70 release at 1 uM after 16 hrs by cytometric bead array method. Type of data set: cell-based. The procedure, abridged:
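Human blood monocytes isolated by dextran sedimentation/Nycoprep and adherence, differentiated to macrophages with GM-CSF 10 ng/mL for 7 days plus IFNγ 10 ng/mL for final 48 h; stimulated with LPS 100 ng/mL together with compound for 16 h; supernatant IL-12p70 measured by cytometric bead array on flow cytometer.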

Activity calls are given as the source filed them. The rule behind the calls is not given here. Some results are limits rather than exact numbers.

Consider `C[C@@H]1C[C@H]2[C@@H]3CCC4=CC(=O)C=C[C@]4(C)[C@@]3(F)[C@@H](O)C[C@]2(C)[C@@]1(O)C(=O)CO`, for which the inhibition in data set [1] stood at 59.4%.
Turning to `CC(C)(C)c1ccc(C(=O)NCc2ccc(NC(=O)C(F)(F)F)cc2Cl)cc1`, in data set [2], the EC50 was determined as 14 nM. Also, in [3], the half-inhibitory concentration (IC50) came to 8.9 nM. For the same molecule, the Emax in [4] was determined as 21%. The solubility at 24 h in data set [5] was under 0.1 µg/mL.
On to `CC(C)(C)c1ccc(C(=O)NCc2cccc(C(=O)O)c2)cc1`, for which the EC50 in [2] came out at 1700 nM. In addition, the inhibition in data set [6] worked out at 26%. In data set [4], this molecule returned an Emax of 14%.
With `Cc1ccc(C(=O)NCc2ccc(C(=O)O)cc2)cc1C`, the EC50 in [2] was determined as 320 nM. The inhibition in [6] was determined as 52%. Further, the Emax in data set [4] is 12%.
For `CC(C)(C)c1ccc(C(=O)NCc2ccc(C(=O)O)c(Cl)c2)cc1` the same measures were 8.8 nM, 50% and 21%.
`CC(NC(=O)c1ccc(C(C)(C)C)cc1)c1ccc(C(=O)O)cc1` (stereo not given) had an EC50 in data set [2] of 76 nM. The inhibition in data set [6] amounted to 37%. Further, in data set [4], the Emax amounted to 24%.
Regarding `CC(C)c1onc(-c2c(Cl)cccc2Cl)c1COc1ccc(/C=C/c2cccc(C(=O)O)c2)c(Cl)c1`, in data set [7], the Activity is given as 0.03%.
Regarding `CC(C)(C)c1ccc(C(=O)NCc2ccc(N)cc2Cl)cc1`, in data set [8], the Drug metabolism result is on record as “Metabolite_Detected”.
Consider `O=C(Nc1ccc(I)cc1)NC1CCCCC1`, for which the inhibition in data set [9] worked out at 22.9%. Also, the inhibition result in data set [10] is “Active”.
In the case of `CC(C)(CO)c1ccc(C(=O)NCc2ccc(NS(C)(=O)=O)cc2Cl)cc1`, the Drug metabolism result in data set [8] is listed as “Metabolite_Detected”.
Consider `Cc1cc(CNC(=O)c2ccc(C(C)(C)C)cc2)ccc1C(=O)O`, for which the midpoint of the response in [2], the EC50, lay at 160 nM. For the same molecule, the inhibition in data set [6] came out at 53%. Also, the maximum response (Emax) in data set [4] was determined as 14%.
`O=C(O)c1ccc(CNC(=O)c2ccc3ccccc3c2)cc1`: a half-maximal response in data set [2] (EC50) required 1360 nM. Also, the inhibition in [6] amounted to 45%. In [4], this molecule registered a maximum response (Emax) of 18%.
Take `CC[C@H]1[C@@H](O)[C@@H]2[C@H](CC[C@]3(C)[C@@H]([C@H](C)CCC(=O)O)CC[C@@H]23)[C@@]2(C)CC[C@@H](O)C[C@@H]12`: the Activity in data set [11] is 51%; in data set [12], 416%; in data set [13] it was 640%; in data set [14] it was 970%. In addition, the inhibition in data set [1] worked out at 29%. Further, the inhibition entry in data set [15] was “inactive”. Besides, the inhibition entry in [16] was “Active”.

The values are drawn from ChEMBL document CHEMBL4017509, “A Dual Modulator of Farnesoid X Receptor and Soluble Epoxide Hydrolase To Counter Nonalcoholic Steatohepatitis” (J Med Chem, 2017).
